Screens (PubChem)
pCIP destab: compounds decreasing mouse p/CIP protein stability; decrease of EGFP signal, % at 10 µM; Q05BA5; F442A p/CIP-EGFP cells, EGFP fluorescence, 16 h; AID 1984; hit rate 0.01% among 290,000;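 active = EGFP signal decrease of at least 30% at 10 µM or well 3 SD below plate mean, unless failing retest; inactive = the rest, including hits failing retest or dose response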
Target sequence (Q05BA5 1-1403): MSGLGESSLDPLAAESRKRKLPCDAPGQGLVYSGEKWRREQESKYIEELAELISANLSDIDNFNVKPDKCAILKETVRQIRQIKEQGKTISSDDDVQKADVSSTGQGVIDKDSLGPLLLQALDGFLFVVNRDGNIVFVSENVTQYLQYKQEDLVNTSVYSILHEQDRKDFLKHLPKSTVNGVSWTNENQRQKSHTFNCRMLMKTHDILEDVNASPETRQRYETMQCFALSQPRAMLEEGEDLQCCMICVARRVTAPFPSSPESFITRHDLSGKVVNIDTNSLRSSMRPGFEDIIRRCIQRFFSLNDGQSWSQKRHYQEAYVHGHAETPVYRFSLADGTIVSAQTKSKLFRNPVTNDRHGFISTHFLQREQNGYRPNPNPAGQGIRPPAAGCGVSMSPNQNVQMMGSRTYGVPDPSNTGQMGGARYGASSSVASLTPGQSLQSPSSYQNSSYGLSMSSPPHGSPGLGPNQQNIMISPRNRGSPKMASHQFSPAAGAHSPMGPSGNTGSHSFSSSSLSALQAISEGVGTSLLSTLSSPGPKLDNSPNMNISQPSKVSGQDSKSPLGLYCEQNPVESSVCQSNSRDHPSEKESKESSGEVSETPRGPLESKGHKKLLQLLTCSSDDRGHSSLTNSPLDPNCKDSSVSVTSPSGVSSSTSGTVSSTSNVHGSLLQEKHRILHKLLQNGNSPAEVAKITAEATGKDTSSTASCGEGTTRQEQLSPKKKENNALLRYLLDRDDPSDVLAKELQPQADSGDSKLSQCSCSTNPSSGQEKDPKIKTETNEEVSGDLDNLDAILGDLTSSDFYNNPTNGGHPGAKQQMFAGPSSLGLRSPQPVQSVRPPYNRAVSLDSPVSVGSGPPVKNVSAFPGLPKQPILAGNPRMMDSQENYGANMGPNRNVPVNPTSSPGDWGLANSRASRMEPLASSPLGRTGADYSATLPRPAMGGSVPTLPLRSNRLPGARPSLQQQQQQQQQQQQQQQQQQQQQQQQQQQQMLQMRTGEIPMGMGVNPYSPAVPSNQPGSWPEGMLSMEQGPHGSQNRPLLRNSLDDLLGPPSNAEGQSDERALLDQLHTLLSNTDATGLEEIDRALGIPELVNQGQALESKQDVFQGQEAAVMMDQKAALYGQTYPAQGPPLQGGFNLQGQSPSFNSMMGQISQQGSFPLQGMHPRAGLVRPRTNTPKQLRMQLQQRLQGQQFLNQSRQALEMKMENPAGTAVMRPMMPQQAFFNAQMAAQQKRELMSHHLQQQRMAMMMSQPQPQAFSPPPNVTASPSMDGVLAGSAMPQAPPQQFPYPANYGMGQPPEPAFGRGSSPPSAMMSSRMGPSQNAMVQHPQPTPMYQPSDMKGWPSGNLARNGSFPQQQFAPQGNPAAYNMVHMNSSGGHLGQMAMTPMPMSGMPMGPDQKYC
SKN-1 block: blocks SKN-1 activity in C. elegans; AID 624304; hit rate 0.49% among 360,000; inhibition, % at 21.8 µM; C. elegans VP596 Pgst-4::GFP/RFP ratio, acrylamide-induced, 24 h;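 active = interference check ratio from 0.5 to 1.5 plus GFP to RFP signal ratio inhibition reaching or exceeding a fixed threshold, cut at about 30% in these data, passing the limit was not always enough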
MsrA inhibitor: inhibitors of bovine MsrA; hit rate 0.75% among 360,000; purified bovine MsrA, absorbance read-out; inhibition, % at 15.5 µM; in the data active = inhibition above about 4.5%;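 also: 0% = vehicle wells with enzyme and 100% = reference inhibitor wells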
MsrA act: activates bovine MsrA enzyme | purified bovine MsrA, absorbance read-out | activation, % at 10.6 µM | hit rate 0.3% among 360,000 | AID 602163; in the data active = activation above about 7.5%;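 also: 0% = vehicle and 100% = reference activator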
MT1-MMP act inh: blocks activation of human MT1-MMP. hit rate 0.061% among 360,000. HT1080 RFP-PRO-GFP cells, GFP/RFP ratio fluorescence, overnight; percent of plate control window, DMSO zero. GFP/RFP ratio change, % at 20 µM. P50281;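 active = GFP/RFP ratio change of at least 30% with cell ATP level not reduced by more than half and red fluorescence within 50% of control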
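system = RFP-PRO-GFP reporter HT1080 cells | dosing = 20 µM single dose, 1% DMSO | timing = overnight cell settling, then overnight compound exposure, 37 °C, 5% CO2 | read-out basis = GFP/RFP fluorescence ratio | controls = DMSO and RFP-L50D-GFP cell wells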
* marks the source's active call; other numbers are inactive results. Compounds with a hit are over-represented: about 1.6% of the library has one in this group of screens.

`COc1cccc(CNC(=O)[C@H]2CCCN2C(=O)[C@H]2CCCN2S(=O)(=O)c2cccc(C)c2)c1` gave MsrA inhibitor 0.2.
For COCCCn1c(SCC(=O)NC(C)C)nnc1-c1ccccc1 the results were pCIP destab -3.3, SKN-1 block 36.3*, MsrA inhibitor -1.1, MsrA act -11.6 and MT1-MMP act inh -2.3.
NC(=O)N/N=C/c1cn(-c2ccccc2)nc1-c1cccs1 was read as pCIP destab -7.4, SKN-1 block 9.8, MsrA inhibitor 1.3, MsrA act -1.2 and MT1-MMP act inh 1.0.
For Clc1ccc(-c2nnsc2SCc2ccccc2)cc1 the results were pCIP destab 1.7, SKN-1 block 36.1*, MsrA inhibitor -0.1, MsrA act -0.5 and MT1-MMP act inh 4.7.
Screening Cc1cc(=O)oc2c(C(=O)/C=C/c3ccccc3)c(O)ccc12 returned pCIP destab -12.8, SKN-1 block 20.6, MsrA inhibitor -1.0, MsrA act -3.9 and MT1-MMP act inh -4.6.
For C/C(=N\N=c1/sc2ccccc2n1C)c1ccccn1 the results were pCIP destab 0.5, SKN-1 block 36.4*, MsrA inhibitor 1.5, MsrA act -5.3 and MT1-MMP act inh -1.5.
Cc1ccsc1/C=N/NC(=O)c1cccs1 was read as pCIP destab -13.5, SKN-1 block -0.3, MsrA inhibitor 3.5, MsrA act -3.1 and MT1-MMP act inh 5.6.
CC(=O)c1cccc(NS(=O)(=O)c2ccc3c(c2)oc(=O)n3C)c1 was read as pCIP destab 0.1, SKN-1 block 36.8*, MsrA inhibitor 0.1, MsrA act -1.4 and MT1-MMP act inh 4.5.
Screening O=Cc1cn(-c2ccccc2)nc1-c1cccc([N+](=O)[O-])c1 returned SKN-1 block 13.2, MsrA inhibitor 3.8, MsrA act -3.6 and MT1-MMP act inh -3.6.
`COC(=O)C1=C(C)N(Cc2ccccc2C(F)(F)F)C(=NCC2CC2)NC1c1cccc(F)c1` (stereo not drawn) gave MsrA inhibitor -1.5.
For COc1cccc(-c2sc3ccc(OC)cc3c2C#CC2(O)CCCCC2)c1 the results were SKN-1 block 21.9, MsrA inhibitor 4.7*, MsrA act -4.7 and MT1-MMP act inh 6.0.
C=CCO[C@H]1CN(C(=O)OC)[C@@H]2C[C@H]1Oc1ccccc12 was read as MsrA inhibitor 1.9.
For Cc1ccccc1-c1nc(CS(=O)CC(=O)NCc2ccc3c(c2)OCO3)c(C)o1 (stereo not drawn) the results were pCIP destab -1.3, SKN-1 block 35.6*, MsrA inhibitor 1.2, MsrA act -1.4 and MT1-MMP act inh -5.9.
For Oc1ccc(N=Cc2ccc(-c3cccs3)s2)cc1 the results were pCIP destab -5.0, SKN-1 block 5.1, MsrA inhibitor 5.2*, MsrA act -9.0 and MT1-MMP act inh 18.4.
Screening COc1cc(/C=N/NC(=O)c2cccc(NC(=O)c3ccccc3)c2)ccc1O returned pCIP destab 3.6, SKN-1 block -2.4, MsrA inhibitor 4.6*, MsrA act -3.2 and MT1-MMP act inh 5.8.
O=C(/C=C/c1ccco1)Nc1ccc(-c2nc3ccccc3[nH]2)cc1 was read as pCIP destab -14.6, SKN-1 block 0.3, MsrA inhibitor 0.7, MsrA act -3.0 and MT1-MMP act inh 3.2.
`CCOC(=O)N1CCN(c2ncnc3c2cnn3-c2ccc(OC)cc2)CC1` gave pCIP destab 5.4, SKN-1 block 47.9*, MsrA inhibitor 0.2, MsrA act 1.3 and MT1-MMP act inh 6.8.
Screening COc1ccc(NC(=O)/C=C/c2ccc3c(c2)OCO3)cc1 returned pCIP destab -16.3, SKN-1 block -3.7, MsrA inhibitor 4.2, MsrA act -4.5 and MT1-MMP act inh 2.5.
`CC(/C=N/Nc1ncc(C)c(=O)[nH]1)=C\c1ccccc1` gave pCIP destab 11.3, SKN-1 block 41.4*, MsrA inhibitor 3.6, MsrA act -4.1 and MT1-MMP act inh -1.6.
Screening COc1cccc(CNC(=O)[C@H]2CCCN2C(=O)[C@H]2CCCN2C(=O)c2ccccc2C(F)(F)F)c1 returned MsrA inhibitor 0.6.
For Cc1ccc2cccc(OC(=O)c3cccnc3Oc3ccccc3)c2n1 the results were MsrA inhibitor -1.4.
For Cc1ccc(-c2noc(-c3cccs3)n2)cc1 the results were pCIP destab -9.3, SKN-1 block 67.5*, MsrA inhibitor 1.0, MsrA act -3.3 and MT1-MMP act inh -2.0.
Cc1ccsc1/C=C(\C(=O)c1ccc(OC(C)C)cc1)c1nc2ccccc2o1 was read as pCIP destab -3.6, SKN-1 block 2.7, MsrA inhibitor 4.6*, MsrA act -13.0 and MT1-MMP act inh 0.3.
Screening COC(=O)N/N=C/c1ccc(-c2ccc(C)c(Cl)c2)o1 returned pCIP destab -9.8, SKN-1 block 13.3, MsrA inhibitor 2.4, MsrA act -4.6 and MT1-MMP act inh 1.0.
COC(=O)c1cc2c(c3c4cc(F)ccc4n(S(=O)(=O)c4cccc(C)c4)c13)C(=O)N(Cc1ccco1)C2 was read as MsrA inhibitor 0.8.
Screening CSc1nc(N2CCOCC2)c2c(c1C#N)CC(C)(C)OC2 returned pCIP destab -6.2, SKN-1 block 36.8*, MsrA inhibitor 2.3, MsrA act -2.7 and MT1-MMP act inh 3.0.
COc1ccc(-c2nc(-c3cccs3)no2)cc1 was read as pCIP destab -5.7, SKN-1 block 38.2*, MsrA inhibitor 1.4, MsrA act -11.0 and MT1-MMP act inh 1.1.
`Cc1ccc(C(=O)NN=Cc2ccc3c(c2)OCO3)cc1` gave SKN-1 block 2.0, MsrA inhibitor 2.7, MsrA act 1.8 and MT1-MMP act inh 7.3.
For COC(=O)[C@]12C[C@H](CC(=O)NCC34CC5CC(CC(C5)C3)C4)C(=O)N(Cc3ccccc3)C1=C[C@H](C1CCCC1)O[C@@H]2C the results were MsrA inhibitor -0.3.
`Cc1ccc(C(=O)N=c2sccn2C)cc1C` gave pCIP destab -1.1, SKN-1 block -7.7, MsrA inhibitor 2.0, MsrA act 3.6 and MT1-MMP act inh -4.3.
`O=[N+]([O-])c1ccccc1NCCOc1ccccc1` gave pCIP destab 6.4, SKN-1 block 45.8*, MsrA inhibitor -0.7, MsrA act -5.8 and MT1-MMP act inh 5.0.
For Cc1cc(-n2c(C)cc(C(=O)CSc3ccc4c(c3)OCCO4)c2C)no1 the results were pCIP destab 0.2, SKN-1 block 3.2, MsrA inhibitor 0.7, MsrA act 24.0* and MT1-MMP act inh 0.0.
Screening Cc1cc(C(F)(F)F)n2ncc(-c3ccc(F)cc3)c2n1 returned pCIP destab -12.9, SKN-1 block 39.5*, MsrA inhibitor -0.7, MsrA act -3.7 and MT1-MMP act inh -5.4.
Cc1cccc(C)c1OCc1cc(C(=O)N2CCN(C3CCCC3)CC2)no1 was read as pCIP destab -5.1, SKN-1 block 49.7*, MsrA inhibitor -1.4, MsrA act -1.3 and MT1-MMP act inh -1.0.
